The structures appear in SMILES notation. Residue numbers refer to the chain shown, from its start. The source made the active and inactive calls. The rule behind the calls is not given here. A value given as a limit tells only on which side of the number the result lay.

Experiment [1] deals with T1, Protein phosphatase methylesterase 1 (Mus musculus, UniProt Q8BVQ5).
T1 sequence (Q8BVQ5 whole entry): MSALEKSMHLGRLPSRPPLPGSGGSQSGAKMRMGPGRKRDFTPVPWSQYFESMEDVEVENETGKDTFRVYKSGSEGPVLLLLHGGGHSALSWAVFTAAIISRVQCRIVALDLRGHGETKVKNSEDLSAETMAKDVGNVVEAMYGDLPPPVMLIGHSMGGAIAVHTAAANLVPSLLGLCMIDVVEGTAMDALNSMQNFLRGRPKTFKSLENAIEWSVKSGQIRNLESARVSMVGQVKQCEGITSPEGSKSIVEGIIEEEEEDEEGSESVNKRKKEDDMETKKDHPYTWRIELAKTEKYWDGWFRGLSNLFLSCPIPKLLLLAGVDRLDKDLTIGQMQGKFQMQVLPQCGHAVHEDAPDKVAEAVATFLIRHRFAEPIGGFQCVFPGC
Kind of experiment: Inhibition of PME1 binding to FP-rhodamine in mouse brain soluble proteome after 45 mins by gel-based competitive activity-based protein profiling assay.

Experiment [2] addresses T2, Protein phosphatase methylesterase 1 (Homo sapiens) (UniProt Q9Y570).
T2 sequence (whole entry): T1 sequence (Q8BVQ5 whole entry) with T42S, G114S, S123P, V150I, A167S, A168S, V268I, N269S
Kind of experiment: Inhibition of PME1 overexpressed in HEK293T cells assessed as reduction in demethylated PP2A level at 20 uM after 1 hr by Western blot analysis relative to control. Type of experiment: cell-based. To be noted: HEK-293T. In a few lines: (§1)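 HEK 293T cells, either stably overexpressing PME-1 or untransfected, treated in medium for 1 h at 37 °C. Total cell extract (2 mg/mL) run on reducing SDS-PAGE (10%) and blotted with demethylated-specific (4b7), methylated-specific (2A10) and total PP2A antibodies, imaged by infrared fluorescence. Mean ± SEM, n = 3, compared against DMSO-treated cells.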

Experiment [3] addresses T2, Protein phosphatase methylesterase 1 (Homo sapiens). Nature of the experiment: Inhibition of PME1 overexpressed in HEK293T cells assessed as increase in methylated PP2A level at 20 uM after 1 hr by Western blot analysis. The experiment is classed as cell-based. The conditions noted are these: HEK-293T. In a few lines: as §1
(Immunoblotting shows a protein as a band on a membrane.)

Experiment [4] has as its target Prolyl endopeptidase (Mus musculus) (UniProt Q9QUR6). Nature of the experiment: Inhibition of prolyl endopeptidase binding to FP-rhodamine in mouse brain soluble proteome at 50 uM after 30 mins by […] activity-based protein profiling assay relative to control. The experiment is classed as tissue-based. For orientation: Polarisation of emitted light reports the rotation of a fluorescent probe.

The target of experiment [5] is T3, Protein phosphatase methylesterase 1 (Mus musculus) (UniProt Q8BVQ5).
T3 sequence (whole entry): T1 sequence (Q8BVQ5 whole entry)
Kind of experiment: Inhibition of PME1 binding to FP-rhodamine in mouse brain soluble proteome at 20 uM after 30 mins by […] activity-based protein profiling assay relative to control. Type of experiment: tissue-based.

The target in experiment [6] is T2, Protein phosphatase methylesterase 1 (Homo sapiens). Nature of the experiment: Inhibition of PME1 expressed in untransfected HEK293T cells assessed as reduction in demethylated PP2A level at 500 nM after 1 hr by Western blot analysis. The conditions noted are these: HEK-293T. Type of experiment: cell-based. Put shortly: as §1
Experiment [7] has as its target Acylamino-acid-releasing enzyme (Mus musculus) (UniProt Q8R146). Kind of experiment: Inhibition of acyl peptide hydrolase binding to FP-rhodamine in mouse brain soluble proteome at 50 uM after 30 mins by […] activity-based protein profiling assay relative to control. The experiment is classed as tissue-based.
For experiment [8], the target named is Acylamino-acid-releasing enzyme (Homo sapiens) (UniProt P13798). Nature of the experiment: Inhibition of acyl peptide hydrolase binding to FP-rhodamine in human HEK293T cells at 0.5 to 50 uM after 30 mins by […] activity-based protein profiling assay. To be noted: HEK-293T.
Acylamino-acid-releasing enzyme (Homo sapiens), sequence (P13798 whole entry): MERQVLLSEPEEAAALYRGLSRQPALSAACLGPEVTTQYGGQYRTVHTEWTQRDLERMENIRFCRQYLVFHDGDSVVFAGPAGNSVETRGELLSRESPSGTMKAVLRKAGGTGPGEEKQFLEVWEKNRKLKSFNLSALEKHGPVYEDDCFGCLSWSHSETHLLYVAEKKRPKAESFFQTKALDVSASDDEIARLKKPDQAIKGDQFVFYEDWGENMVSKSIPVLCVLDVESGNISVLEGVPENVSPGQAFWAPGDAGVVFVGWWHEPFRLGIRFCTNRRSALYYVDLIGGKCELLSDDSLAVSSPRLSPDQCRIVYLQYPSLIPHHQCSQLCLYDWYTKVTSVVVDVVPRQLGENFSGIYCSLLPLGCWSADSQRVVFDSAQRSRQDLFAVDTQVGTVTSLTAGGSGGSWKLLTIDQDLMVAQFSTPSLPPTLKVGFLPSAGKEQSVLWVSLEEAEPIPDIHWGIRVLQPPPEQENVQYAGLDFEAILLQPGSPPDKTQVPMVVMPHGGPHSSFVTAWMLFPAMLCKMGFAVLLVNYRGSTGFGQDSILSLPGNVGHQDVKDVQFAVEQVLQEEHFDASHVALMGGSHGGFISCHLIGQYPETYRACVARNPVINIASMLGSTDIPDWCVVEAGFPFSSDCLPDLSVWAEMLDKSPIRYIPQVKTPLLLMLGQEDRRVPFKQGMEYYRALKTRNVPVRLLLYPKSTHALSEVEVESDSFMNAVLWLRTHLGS
Experiment [9] has as its target T2, Protein phosphatase methylesterase 1 (Homo sapiens). Kind of experiment: Inhibition of PME1-based PP2A […] in human HEK293T cells at 50 uM after 3 hrs by Western blot analysis. Type of experiment: cell-based. To be noted: HEK-293T.
Experiment [10] has as its target Protein phosphatase methylesterase 1 (Homo sapiens, UniProt Q9Y570). Nature of the experiment: Inhibition of PME1 binding to FP-rhodamine in human MDA-MB-231 cells after 45 mins by gel-based competitive activity-based protein profiling assay.

Acylamino-acid-releasing enzyme (Mus musculus), sequence (Q8R146 whole entry): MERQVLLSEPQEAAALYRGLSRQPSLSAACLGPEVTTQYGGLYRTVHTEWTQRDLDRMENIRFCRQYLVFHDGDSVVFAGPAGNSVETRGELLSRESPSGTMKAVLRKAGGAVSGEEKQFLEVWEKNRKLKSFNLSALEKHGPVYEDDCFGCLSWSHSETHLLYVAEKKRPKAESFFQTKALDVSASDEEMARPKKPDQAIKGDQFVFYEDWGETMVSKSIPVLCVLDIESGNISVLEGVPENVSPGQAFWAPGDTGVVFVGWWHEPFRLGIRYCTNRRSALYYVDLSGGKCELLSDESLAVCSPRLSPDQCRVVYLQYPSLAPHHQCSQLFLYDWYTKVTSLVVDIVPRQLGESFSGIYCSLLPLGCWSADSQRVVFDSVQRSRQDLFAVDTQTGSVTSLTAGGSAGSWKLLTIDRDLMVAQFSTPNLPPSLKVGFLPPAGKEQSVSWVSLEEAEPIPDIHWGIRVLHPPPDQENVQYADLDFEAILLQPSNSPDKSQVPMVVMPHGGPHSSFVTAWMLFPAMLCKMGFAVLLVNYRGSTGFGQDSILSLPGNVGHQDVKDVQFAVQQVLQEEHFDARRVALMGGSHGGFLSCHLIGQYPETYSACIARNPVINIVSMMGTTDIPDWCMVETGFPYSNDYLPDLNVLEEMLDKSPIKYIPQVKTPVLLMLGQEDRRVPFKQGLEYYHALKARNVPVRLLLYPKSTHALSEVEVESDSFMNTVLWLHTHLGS
Prolyl endopeptidase (Mus musculus), sequence (Q9QUR6 whole entry, looked up): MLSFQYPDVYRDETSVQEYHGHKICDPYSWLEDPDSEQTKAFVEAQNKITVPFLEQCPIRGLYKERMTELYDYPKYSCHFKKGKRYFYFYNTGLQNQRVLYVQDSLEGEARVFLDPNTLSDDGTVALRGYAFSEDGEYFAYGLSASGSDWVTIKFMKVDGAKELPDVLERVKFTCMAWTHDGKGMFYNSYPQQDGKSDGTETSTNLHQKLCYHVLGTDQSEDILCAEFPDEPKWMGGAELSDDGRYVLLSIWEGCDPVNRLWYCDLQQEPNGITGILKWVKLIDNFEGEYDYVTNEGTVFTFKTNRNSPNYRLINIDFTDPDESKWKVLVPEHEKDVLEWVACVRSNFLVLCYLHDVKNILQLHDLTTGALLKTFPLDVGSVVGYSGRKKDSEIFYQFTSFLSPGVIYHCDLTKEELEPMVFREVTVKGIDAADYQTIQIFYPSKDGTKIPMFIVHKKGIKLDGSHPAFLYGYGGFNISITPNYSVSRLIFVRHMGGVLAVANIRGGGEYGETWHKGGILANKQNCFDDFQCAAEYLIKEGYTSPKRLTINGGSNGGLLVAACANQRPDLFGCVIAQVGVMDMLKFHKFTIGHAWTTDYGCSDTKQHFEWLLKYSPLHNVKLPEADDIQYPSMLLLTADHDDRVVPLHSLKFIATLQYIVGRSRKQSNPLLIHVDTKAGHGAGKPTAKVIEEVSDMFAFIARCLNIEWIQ
Protein phosphatase methylesterase 1 (Homo sapiens, UniProt Q9Y570), sequence (Q9Y570 whole entry): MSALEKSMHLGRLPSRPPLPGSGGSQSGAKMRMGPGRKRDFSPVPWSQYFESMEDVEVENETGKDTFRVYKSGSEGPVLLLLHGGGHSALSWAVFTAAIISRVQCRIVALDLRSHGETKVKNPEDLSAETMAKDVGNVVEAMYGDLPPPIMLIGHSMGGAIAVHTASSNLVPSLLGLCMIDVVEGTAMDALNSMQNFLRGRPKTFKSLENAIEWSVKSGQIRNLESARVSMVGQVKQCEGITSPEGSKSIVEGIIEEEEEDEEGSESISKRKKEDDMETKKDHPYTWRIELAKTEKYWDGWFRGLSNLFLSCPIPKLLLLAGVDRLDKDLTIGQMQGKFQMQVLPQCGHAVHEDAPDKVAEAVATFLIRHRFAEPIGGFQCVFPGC

Broadly, the IC50 is the midpoint of a concentration-inhibition curve. High values mean weaker potency in that assay, low ones greater potency in that assay. Broadly, the inhibition is the relative decrease from the control value, in per cent. Turning to `N#C/C(=C\c1cccn1S(=O)(=O)c1cccc(C#N)c1)S(=O)(=O)c1ccc(F)cc1`, the IC50 in [1] was 0.64 µM. For the same molecule, the inhibition in experiment [2] worked out at 80%. Besides, the inhibition entry in [3] is “Active”.
With `CS(=O)(=O)/C(C#N)=C/c1cccn1S(=O)(=O)c1ccc(C#N)cc1`, in experiment [1], the IC50 worked out at 4 µM. In addition, the inhibition in experiment [4] is > 50%.
Molecule `CS(=O)(=O)/C(C#N)=C/c1ccccc1` showed an inhibition in experiment [5] of 0%.
For `CC(C)(C)S(=O)(=O)/C(C#N)=C/c1cccn1S(=O)(=O)c1cccc(C#N)c1`, in experiment [1], the IC50 amounted to 3.4 µM.
On to `CS(=O)(=O)C(=Cc1cccn1S(=O)(=O)c1ccccc1)S(C)(=O)=O`, for which the inhibition was 0% in [5] and > 50% in [4].
`CS(=O)(=O)C(C#N)Cc1cccn1S(=O)(=O)c1ccccc1` (stereo unspecified) yielded an inhibition in experiment [5] of 0%.
`COC(=O)N1C(=O)[C@](c2ccccc2)(C2CCCC2)N1C(=O)OC`: the inhibition entry in [6] is “Active”.
Turning to `N#C/C(=C\c1cccn1S(=O)(=O)c1ccccc1)S(=O)(=O)c1ccccc1`, the half-inhibitory concentration (IC50) in experiment [1] is > 20 µM.
In experiment [5], `CS(=O)(=O)/C(C#N)=C/c1ccc[nH]1` came in with an inhibition of 0%.
Consider `CS(=O)(=O)/C(C#N)=C/c1cccn1S(=O)(=O)c1ccc(Cl)cc1`, for which, in experiment [7], the inhibition was > 50%.
`CC(C)(C)S(=O)(=O)/C(C#N)=C/c1cccn1S(=O)(=O)c1ccccc1`: in [1], the half-maximal inhibitory concentration (IC50) was determined as 6.8 µM.
For the molecule `CS(=O)(=O)/C(C#N)=C/c1cccn1S(=O)(=O)c1ccccc1`, the values for the inhibition in [7] and in experiment [5] were > 50% and 90%, respectively. For the same molecule, the inhibition result in experiment [8] and in experiment [9] was “Active” in each case. In experiment [10], this molecule showed an IC50 of 10.8 µM.
In the case of `CS(=O)(=O)/C(=C/c1cccn1S(=O)(=O)c1ccccc1)CN`, in [5], the inhibition turned out to be 0%.
The same measure, in the same setting: for `CS(=O)(=O)/C(C#N)=C/c1ccc([N+](=O)[O-])cc1` the value was 0%.
Take `CS(=O)(=O)/C(C#N)=C/c1cccn1S(=O)(=O)c1c(F)c(F)c(F)c(F)c1F`: in [1], the concentration for half-maximal inhibition (IC50) is > 20 µM.
In turn, `N#CC(C#N)=Cc1cccn1S(=O)(=O)c1ccccc1` had an inhibition in [5] of 50%.
In [1], `CS(=O)(=O)/C(C#N)=C/c1cccn1S(=O)(=O)c1ccc([N+](=O)[O-])cc1` gave an IC50 of 3 µM.
Same read-out and setting: next, `CS(=O)(=O)/C(C#N)=C/c1cccn1S(=O)(=O)c1cccc(C#N)c1`: 2.5 µM.

These data come from ChEMBL document CHEMBL2203175, “Discovery and optimization of sulfonyl acrylonitriles as selective, covalent inhibitors of protein phosphatase methylesterase-1” (J Med Chem, 2011).
